The nature of data set [1]: Toxicity in HaM/ICR mouse assessed as effect on motor autonomic activity at 5 to 20 mg/kg,iv. Format: organism-based. The following applies: in vivo, dose 5-20 mg/kg.
The test system of another data set is OVCAR-3. Briefly: Antiproliferative activity against human OVCAR-3 cells assessed inhibition of cell growth incubated for 72 hrs by SRB assay. In kind it is functional, cell-based. The following applies: OVCAR-3, 72 h. For orientation: Sulforhodamine B stains cellular protein and so reports cell mass.
The nature of data set [2]: Toxicity in BALB/c mouse injected with mouse 4T1 cells assessed as decrease in body weight at 20 mg/kg,iv administrated once per week for 4 weeks. In kind it is organism-based. Also noted: scale not given: the % may be the effect or the level left. To be noted: in vivo, 672 h.
A further data set addresses Cytochrome P450 2D6 (Homo sapiens, UniProt P10635). Put plainly: Inhibition of CYP2D6 in human liver microsomes using probe substrate at 0.1 to 100 uM in presence of NADPH. The following applies: dose 0.1-100 µM. In kind it is ADME, Microsome. (Liver microsomes are vesicles of endoplasmic reticulum, rich in cytochrome P450 enzymes.)
Data set [3] can be described thus: Drug metabolism in rat hepatocytes assessed as docetaxel metabolite formation at 20 uM incubated for 180 mins. In kind it is ADME, cell-based, Hepatocyte. The following applies: 3 h.
In the next data set the test system is HT-29. Put plainly: Antiproliferative activity against human HT-29 cells assessed inhibition of cell growth incubated for 72 hrs by SRB assay. In kind it is functional, cell-based. To be noted: HT-29, 72 h.
The nature of data set [4]: Stability in mouse plasma assessed as compound remaining at 40 uM incubated for 6 hrs. Format: ADME, cell-free.
In data set [5] the test system is 4T1. Put plainly: Antitumor activity against mouse 4T1 cells xenografted with BALB/c mouse assessed as inhibition of tumor growth at 10 mg/kg,iv administrated once per week for 4 weeks. Format: functional. The following applies: 4T1, 672 h. An outline of the steps:
(§1)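 4T1 cells injected into the mammary fat pad of BALB/c mice; iv saline vehicle or 5, 10 or 20 mg/kg once weekly for 4 weeks; body weight, tumour volume, tumour weight, lung metastatic nodule count and metastasis score recorded; n = 10, mean ± SEM, ANOVA and Student's t test.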

Data set [6] can be described thus: Toxicity in BALB/c mouse xenografted with human MDA-MB-231 cells assessed as side effects at 10 mg/kg,iv administrated once per week for 3 weeks. Format: organism-based. To be noted: in vivo, 504 h. On the technique in general: In xenograft studies the graft and the host belong to different species.
Data set [7] can be described thus: Half life in male Beagle dog at 1 mg/kg,iv measured upto 24 hrs. In kind it is ADME, organism-based, Canis lupus familiaris. The following applies: in vivo.
The test system of data set [8] is 4T1. Briefly: Antitumor activity against mouse 4T1 cells implanted in BALB/c mouse assessed as decrease in serum MMP9 level at 20 mg/kg,iv administrated once per week for 4 weeks by ELISA. In kind it is functional, organism-based. The gist of the method:
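4T1 fat-pad model in BALB/c mice, iv 5–20 mg/kg once weekly for 4 weeks, with vehicle and naive groups; serum MMP9, TIMP-1, IL-6 and S100A9 measured by mouse ELISA kits.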

A short description of data set [9]: Prodrug conversion in mouse tumor implanted with mouse 4T1 cells assessed as Cmax of docetaxel at 4 mg/kg,iv measured upto 72 hrs. In kind it is ADME, organism-based, Neoplasm. Further details: time < 72 hrs, dose 4 mg/kg, route iv. To be noted: in vivo.
Data set [10] in a line: AUC (0-t) in Beagle dog at 1 mg/kg,iv measured upto 24 hrs. Format: ADME, organism-based, Canis lupus familiaris. Further details: dose 1 mg/kg, time < 24 hrs, route iv. The following applies: in vivo. The gist of the method: (§2)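 Single iv dose: rats 2, 4 or 8 mg/kg by intravenous injection; Beagle dogs 1, 2 or 4 mg/kg by intravenous infusion. Plasma concentration–time data were analysed by sex and pooled. Reported parameters: Cmax, Tmax, AUC0−t, AUC0−∞, MRT0−∞, t1/2, CL, Vss, given as mean ± SD.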

The nature of data set [11]: Clearance in female rat at 4 mg/kg,iv measured upto 24 hrs. In kind it is ADME, organism-based. The following applies: in vivo. The gist of the method:
(§3)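 Rats were given a single iv injection at 2, 4 or 8 mg/kg. Plasma parent drug and released docetaxel were followed over time. Cmax, Tmax, AUC, MRT, t1/2, CL and Vss were reported for males, females and all animals combined.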

Data set [12] deals with 4T1. Briefly: Antitumor activity against mouse 4T1 cells implanted in BALB/c mouse assessed as increase in lung NOD1 expression level at 5 to 20 mg/kg,iv administrated once per week for 4 weeks by western blot assay. In kind it is functional, organism-based. The following applies: dose 5-20 mg/kg. An outline of the steps:
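4T1 fat-pad model in BALB/c mice, iv once weekly for 4 weeks; MMP9, MMP2 and NOD1 in spleen, lung and tumour by western blot, β-actin loading control; bands averaged over five mice per group, representative of two independent experiments.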

Data set [13] is described as follows: Acute toxicity in Sprague-Dawley rat assessed as maximum tolerated dose at iv administration. Format: organism-based. To be noted: in vivo. The gist of the method:
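Acute toxicity after a single intravenous administration. […] In dogs, an approximate lethal dose range was determined.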

Data set [14] in a line: Toxicity in female Sprague-Dawley rat assessed as maximal non-toxic dose at iv administration. In kind it is organism-based. To be noted: in vivo, read-out: MNTD.
A short description of data set [15]: AUC (0-t) in female rat at 4 mg/kg,iv measured upto 24 hrs. Format: ADME, organism-based. Also noted: time < 24 hrs, dose 4 mg/kg, route iv. To be noted: in vivo. The gist of the method: as §2
Data set [16] is described as follows: AUC (0-t) in rat at 2 mg/kg,iv measured upto 24 hrs. Format: ADME, organism-based. Further details: dose 2 mg/kg, time < 24 hrs, route iv. The following applies: in vivo. The gist of the method:
as §2

A short description of data set [17]: Cmax in rat at 2 mg/kg,iv measured upto 24 hrs. In kind it is ADME, organism-based. Further details: time < 24 hrs, dose 2 mg/kg, route iv. The following applies: in vivo. The gist of the method: as §3
Data set [18] can be described thus: AUC (0-infinity) in Beagle dog at 2 mg/kg,iv measured upto 24 hrs. In kind it is ADME, organism-based, Canis lupus familiaris. Also noted: dose 2 mg/kg, time < 24 hrs, route iv. To be noted: in vivo. The gist of the method:
as §2

For another data set, the target named is Cytochrome P450 2B6 (Homo sapiens, UniProt P20813). Put plainly: Inhibition of CYP2B6 in human liver microsomes using probe substrate at 0.1 to 100 uM in presence of NADPH. Format: ADME, Microsome. The following applies: dose 0.1-100 µM.
A short description of data set [19]: Tmax in Beagle dog at 4 mg/kg,iv measured upto 24 hrs. To be noted: in vivo. In kind it is ADME, organism-based, Canis lupus familiaris.
Data set [20] can be described thus: Half life in female Beagle dog at 4 mg/kg,iv measured upto 24 hrs. To be noted: in vivo. In kind it is ADME, organism-based, Canis lupus familiaris.
The test system of another data set is COLO 205. Put plainly: Antiproliferative activity against human COLO 205 cells assessed inhibition of cell growth incubated for 72 hrs by SRB assay. Format: functional, cell-based. The following applies: COLO 205, 72 h.
The test system of data set [21] is 4T1. Put plainly: Antitumor activity against mouse 4T1 cells xenografted with BALB/c mouse assessed as inhibition of tumor growth at 5 to 20 mg/kg,iv administrated once per week for 4 weeks. In kind it is functional, organism-based. The following applies: dose 5-20 mg/kg. The gist of the method: as §1
Data set [22] can be described thus: MRT (0 to infinity) in rat at 2 mg/kg,iv measured upto 24 hrs. In kind it is ADME, organism-based. To be noted: in vivo.
Data set [23] can be described thus: Prodrug conversion in mouse plasma implanted with mouse 4T1 cells assessed as AUC (0-t) of docetaxel at 4 mg/kg,iv measured upto 72 hrs. In kind it is ADME, organism-based. Further details: time < 72 hrs, dose 4 mg/kg, route iv. To be noted: in vivo.
A short description of data set [24]: AUC (0-t) in rat at 4 mg/kg,iv measured upto 24 hrs. In kind it is ADME, organism-based. Also noted: time < 24 hrs, dose 4 mg/kg, route iv. The following applies: in vivo. An outline of the steps: as §2
A short description of data set [25]: Drug distribution in rat lung at 4 mg/kg,iv measured by 0.25 hrs. In kind it is ADME, organism-based. The following applies: in vivo. An outline of the steps:
(§4)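 Rats received 4 mg/kg iv. Parent drug and released docetaxel were assayed in tissues and plasma from the first sampling at 0.25 h to 24 h. The lower limit of quantitation was 200 ng/g.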

A short description of data set [26]: Drug distribution in rat adrenal gland at 4 mg/kg,iv measured by 0.25 hrs. Format: ADME, organism-based. The following applies: in vivo. An outline of the steps: as §4
Data set [27] can be described thus: MRT in mouse plasma implanted with mouse 4T1 cells at 5.7 mg/kg,iv measured upto 72 hrs. In kind it is ADME, organism-based.
Data set [28] can be described thus: Toxicity in BALB/c mouse xenografted with human MDA-MB-231 cells assessed as body weight loss at 5.7 mg/kg,iv administrated once per week for 3 weeks. To be noted: in vivo, 504 h. Format: organism-based. The gist of the method: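 Nude BALB/c nu/nu mice received subcutaneous human tumour cells into the right flank. Dosing started at mean tumour volume of 100–120 mm3, iv once weekly for 3 weeks; the taxane arm was an equimolar control. Body weight and overt side effects were monitored. Mean ± SEM, n = 8.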

The nature of data set [29]: Tmax in mouse plasma implanted with mouse 4T1 cells at 5.7 mg/kg,iv measured upto 72 hrs. Format: ADME, organism-based.
The test system of data set [30] is 4T1. Put plainly: Antitumor activity against mouse 4T1 cells implanted in BALB/c mouse assessed as decrease in serum MMP9 level at 5.7 mg/kg,iv administrated once per week for 4 weeks in presence of MDA-205 by ELISA. Format: functional, organism-based.

pIC50: −log10 of the molar value. The source made the active and inactive calls. The calls are words filed in the database; no cut-off is given here.

Cytochrome P450 2D6, sequence (P10635 whole entry): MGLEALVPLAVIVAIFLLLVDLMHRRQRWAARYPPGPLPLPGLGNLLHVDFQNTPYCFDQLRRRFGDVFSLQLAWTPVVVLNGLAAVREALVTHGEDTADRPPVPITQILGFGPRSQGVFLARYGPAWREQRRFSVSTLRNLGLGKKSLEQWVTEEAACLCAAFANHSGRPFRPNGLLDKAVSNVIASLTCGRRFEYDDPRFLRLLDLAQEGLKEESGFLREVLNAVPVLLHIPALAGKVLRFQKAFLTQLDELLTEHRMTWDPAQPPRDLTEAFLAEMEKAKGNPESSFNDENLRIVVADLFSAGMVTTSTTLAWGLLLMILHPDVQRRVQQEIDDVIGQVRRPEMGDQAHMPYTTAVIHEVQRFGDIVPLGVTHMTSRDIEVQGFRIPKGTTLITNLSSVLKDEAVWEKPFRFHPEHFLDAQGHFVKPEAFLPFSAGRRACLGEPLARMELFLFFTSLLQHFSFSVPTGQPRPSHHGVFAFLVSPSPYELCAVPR
Cytochrome P450 2B6, sequence (P20813 whole entry): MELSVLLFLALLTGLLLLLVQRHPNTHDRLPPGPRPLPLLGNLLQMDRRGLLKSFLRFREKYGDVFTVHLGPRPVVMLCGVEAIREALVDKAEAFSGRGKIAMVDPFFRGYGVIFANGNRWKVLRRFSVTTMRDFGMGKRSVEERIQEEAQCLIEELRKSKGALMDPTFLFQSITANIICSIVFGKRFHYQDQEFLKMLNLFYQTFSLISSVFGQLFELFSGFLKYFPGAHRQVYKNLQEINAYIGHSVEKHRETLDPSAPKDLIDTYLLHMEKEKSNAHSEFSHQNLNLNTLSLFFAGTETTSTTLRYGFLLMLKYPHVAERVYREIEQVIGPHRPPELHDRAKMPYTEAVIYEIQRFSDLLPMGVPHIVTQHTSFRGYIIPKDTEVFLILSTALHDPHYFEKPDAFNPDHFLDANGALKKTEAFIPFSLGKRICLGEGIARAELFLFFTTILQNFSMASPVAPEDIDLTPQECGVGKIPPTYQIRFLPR

As for `CC(=O)O[C@@]12CO[C@@H]1C[C@H](O)[C@@]1(C)C(=O)[C@H](O)C3=C(C)[C@@H](OC(=O)[C@H](OC(=O)CCC(=O)NCCCC[C@H](NC(=O)CC[C@@H](NC(=O)[C@H](C)NC(=O)/C=C/c4ccc(F)cc4Cl)C(N)=O)C(=O)O)[C@@H](NC(=O)OC(C)(C)C)c4ccccc4)C[C@@](O)([C@@H](OC(=O)c4ccccc4)[C@H]21)C3(C)C`, the Activity result was “Non-Toxic” in data set [1], 8% in data set [2] and “Non-Toxic” in data set [6]. Further, the pIC50 with OVCAR-3, with HT-29 and in the data set on COLO 205 was 7.79 each time. In addition, the “inhibition (INH)” value at Cytochrome P450 2D6 and at Cytochrome P450 2B6 was “Not Active” in each case. Moreover, the Drug metabolism result in [3] is “Metabolite_Detected”. In data set [4], the Stability result is on record as “Stable”. In the data set with 4T1 [5], the inhibition in vivo (commonly the percentage by which the read-out fell short of the control) at 10 mg/kg is 37%. Besides, the half-life (commonly how long it takes for the measured level to halve) is 13.6 min in [7] and 33.8 min in [20]. The result with 4T1 [8] and with 4T1 [12] was Active. Besides, the Cmax – broadly, the maximum level reached in the sampled fluid or tissue – in data set [9] stood at 2390 nM; in [17], 15200 ng/mL. Also, the AUC(0-t) – broadly, exposure summed from dosing to a finite time, without extrapolation to infinity – at 24 h came to 1590 ng·h/mL in data set [10], 13000 ng·h/mL in data set [15], 5200 ng·h/mL in data set [16] and 16900 ng·h/mL in data set [24]. Also, the clearance (commonly a measure of how efficiently the substance is removed, as volume per time) in data set [11] stood at 5.13 mL/min/kg. Further, the MTD (commonly the largest dose that counted as tolerated) in data set [13] turned out to be 9.4 mg/kg. Besides, the NOAEL in [14] worked out at 2 mg/kg. Besides, the AUC(0-inf) (as a rule, the area under the concentration-time curve extrapolated to infinity) in data set [18] amounted to 5950 ng·h/mL. Besides, the Tmax (in general, the time at which the peak concentration occurs) in [19] amounted to 30 min. Also, the inhibition entry in the data set with 4T1 [21] was “Dose-Dependent Effect”. The MRT inf – broadly, the average time that molecules of a dose stay in the body – in data set [22] came out at 11.3 min. In data set [23], the AUCt was found to be 8.43 µM·h. Besides, the Drug uptake result in [25] and in data set [26] was “Active” in each case.
In the case of `CC(=O)O[C@@]12CO[C@@H]1C[C@H](O)[C@@]1(C)C(=O)[C@H](O)C3=C(C)[C@@H](OC(=O)[C@H](O)[C@@H](NC(=O)OC(C)(C)C)c4ccccc4)C[C@@](O)([C@@H](OC(=O)c4ccccc4)[C@H]21)C3(C)C` [DOCETAXEL ANHYDROUS], the MRT (as a rule, a mean duration of stay, worked out from the concentration-time curve) in [27] is 137 min. In addition, the Activity result in data set [28] is “Non-Toxic”. In addition, the Tmax in [29] came out at 1.8 min. In addition, in the data set with 4T1 [30], the outcome was Active.

(Values after ChEMBL document CHEMBL5252546, “Salutaxel, a Conjugate of Docetaxel and a Muramyl Dipeptide (MDP) Analogue, Acts as Multifunctional Prodrug That Inhibits Tumor Growth and Metastasis” (J Med Chem, 2018).)
